Data reported in ChEMBL document CHEMBL6071151, “Discovery of Inhibitors Targeting Protein-Protein Interaction between Bacterial RNA Polymerase and NusG as Novel Antimicrobials” (J Med Chem, 2024).

Tests used:
Format in all cases: functional
Escherichia coli = assay: Antimicrobial activity against Escherichia coli ATCC 25922 assessed as reduction in microbial growth measured after 20 hrs by CLSI based broth microdilution method
Outline: (§1)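 Broth microdilution per CLSI in cation-adjusted Mueller-Hinton broth. Two-fold serial dilutions from 256 to 0.25 μg/mL, inoculum about 5 × 10⁵ CFU/mL. Read after 20 h at 37 °C. MIC is the lowest concentration with no visible growth. Run in duplicate.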

Streptococcus pneumoniae [1] = assay: Antimicrobial activity against Streptococcus pneumoniae ATCC 49619 assessed as reduction in microbial growth measured after 20 hrs by CLSI based broth microdilution method
Klebsiella pneumoniae = assay: Antimicrobial activity against Klebsiella pneumoniae ATCC 700603 assessed as reduction in microbial growth measured after 20 hrs by CLSI based broth microdilution method; outline: as §1
Enterobacter cloacae = assay: Antimicrobial activity against Enterobacter cloacae ATCC 13047 assessed as reduction in microbial growth measured after 20 hrs by CLSI based broth microdilution method; outline: as §1
Acinetobacter baumannii = assay: Antimicrobial activity against Acinetobacter baumannii ATCC 19606 assessed as reduction in microbial growth measured after 20 hrs by CLSI based broth microdilution method; outline: as §1
Staphylococcus aureus [2] = assay: Antimicrobial activity against Staphylococcus aureus ATCC 29213 assessed as reduction in microbial growth measured after 20 hrs by CLSI based broth microdilution method; outline: as §1
Pseudomonas aeruginosa = assay: Antimicrobial activity against Pseudomonas aeruginosa ATCC 27853 assessed as reduction in microbial growth measured after 20 hrs by CLSI based broth microdilution method; outline: as §1
Staphylococcus aureus [3] = assay: Antimicrobial activity against Staphylococcus aureus ATCC 25923 assessed as reduction in microbial growth measured after 20 hrs by CLSI based broth microdilution method; outline: as §1
Enterococcus faecalis = assay: Antimicrobial activity against Enterococcus faecalis ATCC 19433 assessed as reduction in microbial growth measured after 20 hrs by CLSI based broth microdilution method; outline: as §1
Streptococcus pneumoniae [4] = assay: Antimicrobial activity against Streptococcus pneumoniae clinical isolate CUHK-X01 assessed as reduction in microbial growth measured after 20 hrs by CLSI based broth microdilution method
[5] = system: Staphylococcus saprophyticus; assay: Antimicrobial activity against Staphylococcus saprophyticus ATCC 15305 assessed as reduction in microbial growth measured after 20 hrs by CLSI based broth microdilution method
Streptococcus agalactiae = assay: Antimicrobial activity against Streptococcus agalactiae ATCC 12386 assessed as reduction in microbial growth measured after 20 hrs by CLSI based broth microdilution method

OC(CNCCNc1ccc(C(F)(F)F)cn1)COCc1cccc(C(F)(F)F)c1 (centres undefined)
MIC (Escherichia coli): 64 µg/mL | MIC (Streptococcus pneumoniae [1]): 32 µg/mL | MIC (Klebsiella pneumoniae): > 256 µg/mL | MIC (Enterobacter cloacae): 256 µg/mL | MIC (Acinetobacter baumannii): 128 µg/mL | MIC (Staphylococcus aureus [2]): 32 µg/mL | MIC (Pseudomonas aeruginosa): > 256 µg/mL | MIC (Staphylococcus aureus [3]): 64 µg/mL | MIC (Enterococcus faecalis): 64 µg/mL

CNC(C)[C@@H]1CC[C@@H](N)[C@@H](O[C@H]2[C@H](O)[C@@H](O[C@H]3OC[C@](C)(O)[C@H](NC)[C@H]3O)[C@H](N)C[C@@H]2N)O1.CN[C@@H]1[C@@H](O)[C@@H](O[C@@H]2[C@@H](O)[C@H](O[C@H]3O[C@H](C(C)N)CC[C@H]3N)[C@@H](N)C[C@H]2N)OC[C@]1(C)O.CN[C@@H]1[C@@H](O)[C@@H](O[C@@H]2[C@@H](O)[C@H](O[C@H]3O[C@H](CN)CC[C@H]3N)[C@@H](N)C[C@H]2N)OC[C@]1(C)O (some centres undefined)
MIC (Streptococcus pneumoniae [1]): 32 µg/mL | MIC (Streptococcus pneumoniae [4]): 32 µg/mL | MIC [5]: ≤ 0.062 µg/mL | MIC (Streptococcus agalactiae): 64 µg/mL

OC(CNCCNc1ccc(C(F)(F)F)cn1)COCc1ccccc1 (centres undefined)
MIC (Escherichia coli): 256 µg/mL | MIC (Streptococcus pneumoniae [1]): 128 µg/mL | MIC (Klebsiella pneumoniae): > 256 µg/mL | MIC (Enterobacter cloacae): 256 µg/mL | MIC (Acinetobacter baumannii): 256 µg/mL | MIC (Staphylococcus aureus [2]): 128 µg/mL | MIC (Pseudomonas aeruginosa): > 256 µg/mL | MIC (Staphylococcus aureus [3]): 256 µg/mL | MIC (Enterococcus faecalis): 256 µg/mL

OC(CNCCNc1ccccc1C(F)(F)F)COCc1ccc(C(F)(F)F)cc1 (centres undefined)
MIC (Escherichia coli): 64 µg/mL | MIC (Streptococcus pneumoniae [1]): 32 µg/mL | MIC (Klebsiella pneumoniae): > 256 µg/mL | MIC (Enterobacter cloacae): 128 µg/mL | MIC (Acinetobacter baumannii): 64 µg/mL | MIC (Staphylococcus aureus [2]): 64 µg/mL | MIC (Pseudomonas aeruginosa): > 256 µg/mL | MIC (Staphylococcus aureus [3]): 64 µg/mL | MIC (Enterococcus faecalis): 64 µg/mL

OC(CNCCNc1ccc(C(F)(F)F)cn1)COCc1ccc(C(F)(F)F)cc1 (centres undefined)
MIC (Escherichia coli): 128 µg/mL | MIC (Streptococcus pneumoniae [1]): 16 µg/mL | MIC (Klebsiella pneumoniae): > 256 µg/mL | MIC (Enterobacter cloacae): 128 µg/mL | MIC (Acinetobacter baumannii): 64 µg/mL | MIC (Staphylococcus aureus [2]): 32 µg/mL | MIC (Pseudomonas aeruginosa): > 256 µg/mL | MIC (Staphylococcus aureus [3]): 32 µg/mL | MIC (Enterococcus faecalis): 32 µg/mL

OC(CNCCSc1ccccc1C(F)(F)F)COc1ccc(C(F)(F)F)cc1 (centres undefined)
MIC (Escherichia coli): 16 µg/mL | MIC (Streptococcus pneumoniae [1]): 4 µg/mL | MIC (Klebsiella pneumoniae): > 256 µg/mL | MIC (Enterobacter cloacae): 128 µg/mL | MIC (Acinetobacter baumannii): 32 µg/mL | MIC (Staphylococcus aureus [2]): 8 µg/mL | MIC (Pseudomonas aeruginosa): > 256 µg/mL | MIC (Staphylococcus aureus [3]): 16 µg/mL | MIC (Enterococcus faecalis): 8 µg/mL

O=[N+]([O-])c1ccc(OCC(O)CNCCNc2ccccc2C(F)(F)F)cc1 (centres undefined)
MIC (Escherichia coli): 128 µg/mL | MIC (Streptococcus pneumoniae [1]): 64 µg/mL | MIC (Klebsiella pneumoniae): > 256 µg/mL | MIC (Enterobacter cloacae): 128 µg/mL | MIC (Acinetobacter baumannii): 128 µg/mL | MIC (Staphylococcus aureus [2]): 64 µg/mL | MIC (Pseudomonas aeruginosa): > 256 µg/mL | MIC (Staphylococcus aureus [3]): 64 µg/mL | MIC (Enterococcus faecalis): 128 µg/mL

N#Cc1ccc(OCC(O)CNCCNc2ccccc2C(F)(F)F)cc1 (centres undefined)
MIC (Escherichia coli): > 256 µg/mL | MIC (Streptococcus pneumoniae [1]): 128 µg/mL | MIC (Klebsiella pneumoniae): > 256 µg/mL | MIC (Enterobacter cloacae): > 256 µg/mL | MIC (Acinetobacter baumannii): > 256 µg/mL | MIC (Staphylococcus aureus [2]): 128 µg/mL | MIC (Pseudomonas aeruginosa): > 256 µg/mL | MIC (Staphylococcus aureus [3]): > 256 µg/mL | MIC (Enterococcus faecalis): > 256 µg/mL

COC(=O)c1ccc(OCC(O)CNCCNc2nccc(C(F)(F)F)n2)cc1 (centres undefined)
MIC (Escherichia coli): > 256 µg/mL | MIC (Streptococcus pneumoniae [1]): 256 µg/mL | MIC (Klebsiella pneumoniae): > 256 µg/mL | MIC (Enterobacter cloacae): > 256 µg/mL | MIC (Acinetobacter baumannii): > 256 µg/mL | MIC (Staphylococcus aureus [2]): > 256 µg/mL | MIC (Pseudomonas aeruginosa): > 256 µg/mL | MIC (Staphylococcus aureus [3]): > 256 µg/mL | MIC (Enterococcus faecalis): > 256 µg/mL

O=[N+]([O-])c1ccc(OCC(O)CNCCNc2ncccn2)cc1 (centres undefined)
MIC (Escherichia coli): > 256 µg/mL | MIC (Streptococcus pneumoniae [1]): > 256 µg/mL | MIC (Klebsiella pneumoniae): > 256 µg/mL | MIC (Enterobacter cloacae): > 256 µg/mL | MIC (Acinetobacter baumannii): > 256 µg/mL | MIC (Staphylococcus aureus [2]): > 256 µg/mL | MIC (Pseudomonas aeruginosa): > 256 µg/mL | MIC (Staphylococcus aureus [3]): > 256 µg/mL | MIC (Enterococcus faecalis): > 256 µg/mL

OC(CNCCNc1ccccc1C(F)(F)F)COCc1cccc(C(F)(F)F)c1.OC(CNCCNc1ccccc1C(F)(F)F)COCc1cccc(C(F)(F)F)c1 (centres undefined)
MIC (Escherichia coli): > 256 µg/mL | MIC (Streptococcus pneumoniae [1]): 128 µg/mL | MIC (Klebsiella pneumoniae): > 256 µg/mL | MIC (Enterobacter cloacae): > 256 µg/mL | MIC (Acinetobacter baumannii): > 256 µg/mL | MIC (Staphylococcus aureus [2]): 128 µg/mL | MIC (Pseudomonas aeruginosa): > 256 µg/mL | MIC (Staphylococcus aureus [3]): > 256 µg/mL | MIC (Enterococcus faecalis): > 256 µg/mL
